The values below come from ChEMBL document CHEMBL1122443, “Synthesis and antitumor evaluation of selected 5,6-disubstituted 1(2)H-indazole-4,7-diones” (1983).

Activity calls are given as the source filed them. The calls are words filed in the database; no cut-off is given here.

Assay [1] deals with Mus musculus. Description: Antitumor activity in CF1 mice bearing Ehrlich ascites carcinoma measured as percent ascrit packed cell volume at 1 mg/kg. Type of assay: functional. In short, it runs like this:
(§1)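 CF1 male mice (22–25 g) were inoculated ip with 2 × 10⁶ Ehrlich cells on day 0 and treated ip on days 1–8 in 0.05% Tween 80 or 5% EtOH/0.05% Tween 80 vehicle. On day 9 the mice were sacrificed, and the ascrit (packed cell volume) of the ascites fluid was determined.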

Assay [2] has as its system Mus musculus. As to the kind of experiment: Antitumor activity in CF1 mice bearing Ehrlich ascites carcinoma measured as ascites volume at 8 mg/kg. Type of assay: functional. The procedure, abridged:
(§2)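 Male CF1 mice (22–25 g) received 2 × 10⁶ Ehrlich carcinoma cells ip on day 0. Dosing was ip daily on days 1–8, with sacrifice on day 9. Ascites fluid volume per mouse and ascrit (packed cell volume) were measured for each group. Vehicle was 0.05% Tween 80, or 5% absolute EtOH in 0.05% Tween 80, used for both compound and control. 6-Mercaptopurine was the positive control.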

The subject of assay [3] is Mus musculus. Description: Antitumor activity in 6 CF1 mice bearing Ehrlich ascites carcinoma measured as survivors on day 9 at 8 mg/kg; 6/6. It is filed as functional.
Assay [4] has as its system Mus musculus. Description: Antitumor activity in CF1 mice bearing Ehrlich ascites carcinoma measured as ascites volume at 5 mg/kg. Type of assay: functional. The procedure, abridged:
as §2

Assay [5] has as its system Mus musculus. Description: Antitumor activity in CF1 mice bearing Ehrlich ascites carcinoma measured as percent ascrit packed cell volume at 5 mg/kg. It is filed as functional. In short, it runs like this: as §2
In assay [6] the test system is Mus musculus. Description: Antitumor activity in CF1 mice bearing Ehrlich ascites carcinoma measured as percentage inhibition at 8 mg/kg; IA means inactive. It is filed as functional, organism-based. The arrangement: dose 8 mg/kg. In short, it runs like this: (§3)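 Ehrlich ascites model in male CF1 mice (22–25 g): 2 × 10⁶ cells ip on day 0, ip dosing days 1–8, kill on day 9. Percent inhibition = 100 − [(treated volume × treated ascrit)/(control volume × control ascrit)]. Greater than 80% was taken as significant. Vehicle was 0.05% Tween 80, alone or with 5% absolute EtOH. 6-Mercaptopurine was the positive control.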

For assay [7], the system named is Mus musculus. Description: Antitumor activity in CF1 mice bearing Ehrlich ascites carcinoma measured as percentage inhibition at 1 mg/kg; IA means inactive. Type of assay: functional, organism-based. The arrangement: dose 1 mg/kg. The procedure, abridged:
as §3

The test system of assay [8] is Mus musculus. Description: Antitumor activity in 6 CF1 mice bearing Ehrlich ascites carcinoma measured as survivors on day 9 at 5 mg/kg; 5/6. Type of assay: functional.
In assay [9] the test system is Mus musculus. Description: Antitumor activity in CF1 mice bearing Ehrlich ascites carcinoma measured as percentage inhibition at 5 mg/kg; IA means inactive. It is filed as functional, organism-based. The arrangement: dose 5 mg/kg. In short, it runs like this: as §3
Assay [10] deals with Mus musculus. Description: Antitumor activity in 6 CF1 mice bearing Ehrlich ascites carcinoma measured as survivors on day 9 at 1 mg/kg; 6/6. Type of assay: functional.
In assay [11] the test system is Mus musculus. As to the kind of experiment: Antitumor activity in CF1 mice bearing Ehrlich ascites carcinoma measured as percent ascrit packed cell volume at 8 mg/kg. Type of assay: functional. In short, it runs like this:
as §2

In assay [12] the test system is Mus musculus. Description: Antitumor activity in CF1 mice bearing Ehrlich ascites carcinoma measured as ascites volume at 1 mg/kg. It is filed as functional. The procedure, abridged: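 Ehrlich ascites cells (2 × 10⁶) were implanted ip in male CF1 mice (22–25 g) on day 0. Dosing was ip on days 1–8 in 0.05% Tween 80 or 5% EtOH/0.05% Tween 80, with vehicle controls. Mice were killed on day 9, and ascites fluid volume per mouse was measured.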

Assay [13] deals with Mus musculus. As to the kind of experiment: (§4) Antitumor activity in CF1 mice bearing Ehrlich ascites carcinoma measured as percent ascrit packed cell volume at 3 mg/kg. It is filed as functional. The procedure, abridged:
as §2

Assay [14] deals with Mus musculus. Description: Antitumor activity in CF1 mice bearing Ehrlich ascites carcinoma measured as ascites volume at 3 mg/kg. Type of assay: functional. In short, it runs like this: as §2
For assay [15], the system named is Mus musculus. Description: Antitumor activity in 6 CF1 mice bearing Ehrlich ascites carcinoma measured as survivors on day 9 at 8 mg/kg; 5/6. It is filed as functional.
Assay [16] concerns Mus musculus. Description: Antitumor activity in CF1 mice bearing Ehrlich ascites carcinoma measured as percentage inhibition at 8 mg/kg. It is filed as functional. The procedure, abridged: as §3
Assay [17] deals with Mus musculus. As to the kind of experiment: Antitumor activity in 6 CF1 mice bearing Ehrlich ascites carcinoma measured as survivors on day 9 at 5 mg/kg; 6/6. Type of assay: functional.
The test system of assay [18] is Mus musculus. Description: Antitumor activity in 6 CF1 mice bearing Ehrlich ascites carcinoma measured as survivors on day 9 at 3 mg/kg; 6/6. It is filed as functional.
Assay [19] has as its system Mus musculus. As to the kind of experiment: Antitumor activity in CF1 mice bearing Ehrlich ascites carcinoma measured as percentage inhibition at 3 mg/kg; IA means inactive. The arrangement: dose 3 mg/kg. Type of assay: functional, organism-based. The procedure, abridged:
as §3

Assay [20] has as its system Mus musculus. As to the kind of experiment: Antitumor activity in CF1 mice bearing Ehrlich ascites carcinoma measured as percentage inhibition at 5 mg/kg. It is filed as functional. In short, it runs like this:
as §3

The subject of assay [21] is Mus musculus. The assay is described as §4. Type of assay: functional. The procedure, abridged:
as §1
This is another data set of the same source.

Assay [22] has as its system Mus musculus. Description: Antitumor activity in CF1 mice bearing Ehrlich ascites carcinoma measured as percentage inhibition at 3 mg/kg. It is filed as functional. In short, it runs like this: as §3

Turning to `NC1=C(Cl)C(=O)c2[nH]ncc2C1=O`, the packed cell volume turned out to be 37.6% with Mus musculus [1], 32.3% in the assay on Mus musculus [5] and 29.1% with Mus musculus [11]. For the same molecule, the ascites volume was found to be 3 ml mouse-1 with Mus musculus [2], 2.7 ml mouse-1 with Mus musculus [4] and 2.1 ml mouse-1 in the assay with Mus musculus [12]. The Survivors in the assay with Mus musculus [3] worked out at 6; with Mus musculus [8] it was 5; in the assay on Mus musculus [10], 6. Moreover, the inhibition result in the assay on Mus musculus [6], in the assay with Mus musculus [7] and with Mus musculus [9] was “inactive” throughout.
One may read the inhibition in vivo as how much of the control response was suppressed. Higher therefore signals a strong effect. For `CC(=O)NC1=C(Cl)C(=O)c2[nH]ncc2C1=O`, the packed cell volume with Mus musculus [1] is recorded as 40%; in the assay with Mus musculus [5], 20.2%; with Mus musculus [13], 38.1%; in the assay on Mus musculus [11], 30.8%. The ascites volume in the assay with Mus musculus [2] amounted to 1.8 ml mouse-1; in the assay on Mus musculus [4], 0.33 ml mouse-1; in the assay on Mus musculus [14], 3.6 ml mouse-1; with Mus musculus [12], 3.6 ml mouse-1. The inhibition entry with Mus musculus [7] and with Mus musculus [19] was “inactive” throughout. Moreover, the Survivors came to 5 in the assay on Mus musculus [15], 6 in the assay on Mus musculus [17], 6 in the assay on Mus musculus [18] and 6 in the assay with Mus musculus [10]. For the same molecule, in the assay with Mus musculus [16], the inhibition in vivo at 8 mg/kg was found to be 46.9%. This molecule also displayed an inhibition in vivo at 5 mg/kg with Mus musculus [20] of 83.2%.
Consider `CC(=O)NC1=C(Cl)C(=O)c2c(cnn2C)C1=O`, for which the values for the ascites volume with Mus musculus [2], in the assay on Mus musculus [4] and with Mus musculus [14] were 0.62 ml mouse-1, 0.56 ml mouse-1 and 1.7 ml mouse-1, respectively. For the same molecule, the results for the packed cell volume with Mus musculus [5], in the assay on Mus musculus [21] and in the assay with Mus musculus [11] were 29%, 20% and 37.9%, respectively. Further, the Survivors in the assay with Mus musculus [15] is 5; in the assay with Mus musculus [8] it was 5; in the assay on Mus musculus [18], 6. For the same molecule, the inhibition in vivo at 8 mg/kg in the assay with Mus musculus [16] was determined as 61.7%. This molecule also registered an inhibition in vivo at 3 mg/kg with Mus musculus [22] of 67.8%. The molecule also displayed an inhibition in vivo at 5 mg/kg in the assay with Mus musculus [20] of 90%.
